ChEMBL document CHEMBL1914331, “N-O chemistry for antibiotics: discovery of N-alkyl-N-(pyridin-2-yl)hydroxylamine scaffolds as selective antibacterial agents using nitroso Diels-Alder and ene chemistry” (J Med Chem, 2011)
Converted amounts (≈) assume the structure as drawn.

Assays:
Enterococcus faecalis [1] = experiment: Antimicrobial activity against Enterococcus faecalis ATCC 49532 after 24 hrs by Kirby-Bauer agar diffusion assay; type: functional
Summary of the method: (§1)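 Modified Kirby-Bauer well diffusion. Overnight LB cultures (18–24 h) were standardized in 0.9% saline to 0.5 McFarland and mixed into melted MHII agar at 47–50 °C, giving ~5×10³ CFU/mL. 9 mm wells received 50 µL of 2.0 mM compound in 10:1 MeOH:DMSO. Plates were incubated 24 h at 37 °C, then growth-inhibition zone diameter was measured (mm) by caliper.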

Pseudomonas aeruginosa [2] = experiment: Antimicrobial activity against Pseudomonas aeruginosa 799/WT after 24 hrs by Kirby-Bauer agar diffusion assay; type: functional; summary of the method: as §1
[3] = test system: Sporobolomyces salmonicolor; experiment: Antimicrobial activity against Sporidiobolus salmonicolor 549 after 24 hrs by Kirby-Bauer agar diffusion assay; type: functional; summary of the method: as §1
Bacillus subtilis [4] = experiment: Antimicrobial activity against Bacillus subtilis ATCC 6633 after 24 hrs by Kirby-Bauer agar diffusion assay; type: functional; summary of the method: as §1
PC-3 = experiment: Cytotoxicity against human PC3 cells; type: cell-based
Mycolicibacterium vaccae [5] = experiment: Antimicrobial activity against Mycobacterium vaccae IMET 10670 after 24 hrs by Kirby-Bauer agar diffusion assay; type: functional; summary of the method: as §1
Escherichia coli [6] = experiment: Antimicrobial activity against Escherichia coli DC0 after 24 hrs by Kirby-Bauer agar diffusion assay; type: functional; summary of the method: as §1
HeLa = experiment: Cytotoxicity against human HeLa cells; type: cell-based
Escherichia coli [7] = experiment: Antimicrobial activity against Escherichia coli DC2 after 24 hrs by Kirby-Bauer agar diffusion assay; type: functional; summary of the method: as §1
Staphylococcus aureus [8] = experiment: Antimicrobial activity against Staphylococcus aureus SG511 after 24 hrs by Kirby-Bauer agar diffusion assay; type: functional; summary of the method: as §1
Staphylococcus aureus [9] = experiment: Antimicrobial activity against Staphylococcus aureus SG511 assessed after 18 hrs by broth microdilution method; type: functional; conditions: SG511, 18 h
Summary of the method: (§2)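 CLSI broth microdilution in cation-adjusted MHII broth. 20 mM DMSO stocks were diluted to 512 µM, then serially 2-fold, giving final 128–0.0625 µM with 5×10⁵ CFU/mL inoculum. Incubated 18 h at 37 °C. MIC90 was the lowest concentration giving 90% inhibition by visual turbidity versus DMSO wells. Run in triplicate.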

Micrococcus luteus [10] = experiment: Antimicrobial activity against Micrococcus luteus ATCC 10240 assessed after 18 hrs by broth microdilution method; type: functional; conditions: ATCC 10240, 18 h; summary of the method: as §2
Micrococcus luteus [11] = experiment: Antimicrobial activity against Micrococcus luteus ATCC 10240 after 24 hrs by Kirby-Bauer agar diffusion assay; type: functional; summary of the method: as §1
MCF7 = experiment: Cytotoxicity against human MCF7 cells; type: cell-based
Staphylococcus aureus [12] = experiment: Antimicrobial activity against methicillin-resistant Staphylococcus aureus 134/94 after 24 hrs by Kirby-Bauer agar diffusion assay; type: functional
Summary of the method: (§3)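 Overnight LB cultures (18–24 h) adjusted to a 0.5 McFarland standard (1.5×10^6 CFU/mL in 0.9% saline), then 0.1 mL mixed into 34 mL molten MHII agar at 47–50 °C (~5×10^3 CFU/mL). 50 µL of 2.0 mM compound in 10:1 MeOH:DMSO placed in 9 mm wells. Incubated at 37 °C for 24 h; inhibition zone diameter (mm) measured by caliper.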

Pseudomonas aeruginosa [13] = experiment: Antimicrobial activity against Pseudomonas aeruginosa 799/61 after 24 hrs by Kirby-Bauer agar diffusion assay; type: functional; summary of the method: as §1
Enterococcus faecalis [14] = experiment: Antimicrobial activity against Enterococcus faecalis ATCC 49532 assessed after 18 hrs by broth microdilution method; type: functional; conditions: ATCC 49532, 18 h; summary of the method: as §2
Enterococcus faecalis [15] = experiment: Antimicrobial activity against vancomycin-resistant Enterococcus faecalis 1528 after 24 hrs by Kirby-Bauer agar diffusion assay; type: functional; summary of the method: as §3
Pseudomonas aeruginosa [16] = experiment: microbe, parasite or virus in culture; conditions: 799/61, 24 h, read-out: DIZ
Staphylococcus aureus [17] = experiment: microbe, parasite or virus in culture; conditions: 134/94, 24 h, read-out: DIZ
Micrococcus luteus [18] = experiment: Antimicrobial activity against Micrococcus luteus ATCC 10240 at 5 ug/ml after 24 hrs by Kirby-Bauer agar diffusion assay; type: functional; conditions: ATCC 10240, 24 h, read-out: DIZ
Summary of the method: (§4)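 Ciprofloxacin control, 5 µg/mL in water, 50 µL per 9 mm well in MHII agar seeded with ~5×10³ CFU/mL (saline suspension standardized to 0.5 McFarland from an overnight LB culture). Incubated at 37 °C for 24 h; inhibition zone diameter read in mm.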

Bacillus subtilis [19] = experiment: microbe, parasite or virus in culture; conditions: ATCC 6633, 24 h, read-out: DIZ
Enterococcus faecalis [20] = experiment: microbe, parasite or virus in culture; conditions: ATCC 49532, 24 h, read-out: DIZ
Mycolicibacterium vaccae [21] = experiment: Antimicrobial activity against Mycobacterium vaccae IMET 10670 at 5 ug/ml after 24 hrs by Kirby-Bauer agar diffusion assay; type: functional; conditions: IMET 10670, 24 h, read-out: DIZ; summary of the method: as §4
Staphylococcus aureus [22] = experiment: Antimicrobial activity against Staphylococcus aureus SG511 at 5 ug/ml after 24 hrs by Kirby-Bauer agar diffusion assay; conditions: SG511, 24 h, read-out: DIZ
Escherichia coli [23] = experiment: Antimicrobial activity against Escherichia coli DC2 at 5 ug/ml after 24 hrs by Kirby-Bauer agar diffusion assay; conditions: DC2, 24 h, read-out: DIZ
Escherichia coli [24] = experiment: Antimicrobial activity against Escherichia coli DC0 at 5 ug/ml after 24 hrs by Kirby-Bauer agar diffusion assay; conditions: DC0, 24 h, read-out: DIZ
Pseudomonas aeruginosa [25] = experiment: microbe, parasite or virus in culture; conditions: 799/WT, 24 h, read-out: DIZ
Enterococcus faecalis [26] = experiment: microbe, parasite or virus in culture; conditions: Enterococcus faecalis, 1528, 24 h, read-out: DIZ
[27] = test system: Sporobolomyces salmonicolor; experiment: Antimicrobial activity against Sporidiobolus salmonicolor 549 at 10 ug/ml after 24 hrs by Kirby-Bauer agar diffusion assay; type: functional; conditions: Sporobolomyces salmonicolor, 549, 24 h; read-out: DIZ
Summary of the method: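 Control for the yeast: amphotericin B, 10 µg/mL in 10:1 DMSO:MeOH, 50 µL per 9 mm well in inoculated MHII agar (~5×10³ CFU/mL). Incubated at 37 °C for 24 h; growth-inhibition zone diameter measured in mm.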

| SMILES | diameter of the inhibition zone (DIZ) (Enterococcus faecalis [1]) | Activity (PC-3) | Activity (HeLa) | diameter of the inhibition zone (DIZ) (Staphylococcus aureus [8]) | MIC90 (Staphylococcus aureus [9]) | MIC90 (Micrococcus luteus [10]) | diameter of the inhibition zone (DIZ) (Micrococcus luteus [11]) | Activity (MCF7) | MIC90 (Enterococcus faecalis [14]) | other results |
| --- | --- | --- | --- | --- | --- | --- | --- | --- | --- | --- |
| C=C(C)C(CC/C(C)=C/CO)N(O)c1ccccn1 (racemic) | 20 mm | Non-toxic | Non-toxic | 19 mm | 64 µM (≈ 16.8 µg/mL) | 8 µM (≈ 2.1 µg/mL) | 35 mm | Non-toxic | > 128 µM | diameter of the inhibition zone (DIZ) (Pseudomonas aeruginosa [2]): <=10 mm; diameter of the inhibition zone (DIZ) [3]: <=10 mm; diameter of the inhibition zone (DIZ) (Bacillus subtilis [4]): 11 mm; diameter of the inhibition zone (DIZ) (Mycolicibacterium vaccae [5]): 16 mm; diameter of the inhibition zone (DIZ) (Escherichia coli [6]): <=10 mm; diameter of the inhibition zone (DIZ) (Escherichia coli [7]): <=10 mm; diameter of the inhibition zone (DIZ) (Staphylococcus aureus [12]): 16 mm; diameter of the inhibition zone (DIZ) (Pseudomonas aeruginosa [13]): <=10 mm; diameter of the inhibition zone (DIZ) (Enterococcus faecalis [15]): 16 mm |
| O=C(O)c1cn(C2CC2)c2cc(N3CCNCC3)c(F)cc2c1=O [CIPROFLOXACIN] |  |  |  |  | 0.5 µM (≈ 0.166 µg/mL) |  |  |  | 2 µM (≈ 0.663 µg/mL) | zone of inhibition at 5 µg/mL (Pseudomonas aeruginosa [16]): ≥ 21 mm; zone of inhibition at 5 µg/mL (Staphylococcus aureus [17]): 11 mm; zone of inhibition at 5 µg/mL (Micrococcus luteus [18]): ≤ 10 mm; zone of inhibition at 5 µg/mL (Bacillus subtilis [19]): ≥ 21 mm; zone of inhibition at 5 µg/mL (Enterococcus faecalis [20]): 16 mm; zone of inhibition at 5 µg/mL (Mycolicibacterium vaccae [21]): ≥ 21 mm; zone of inhibition at 5 µg/mL (Staphylococcus aureus [22]): ≥ 21 mm; zone of inhibition at 5 µg/mL (Escherichia coli [23]): ≥ 21 mm; zone of inhibition at 5 µg/mL (Escherichia coli [24]): ≥ 21 mm; zone of inhibition at 5 µg/mL (Pseudomonas aeruginosa [25]): ≥ 21 mm; zone of inhibition at 5 µg/mL (Enterococcus faecalis [26]): 16 mm |
| C=C(C)C(C)N(O)c1cccc(C)n1 (racemic) | 15 mm | Non-toxic | Non-toxic | 12 mm | > 128 µM | 4 µM (≈ 0.769 µg/mL) | 48 mm | Non-toxic | > 128 µM | diameter of the inhibition zone (DIZ) (Pseudomonas aeruginosa [2]): <=10 mm; diameter of the inhibition zone (DIZ) [3]: <=10 mm; diameter of the inhibition zone (DIZ) (Bacillus subtilis [4]): <=10 mm; diameter of the inhibition zone (DIZ) (Mycolicibacterium vaccae [5]): 16 mm; diameter of the inhibition zone (DIZ) (Escherichia coli [6]): <=10 mm; diameter of the inhibition zone (DIZ) (Escherichia coli [7]): <=10 mm; diameter of the inhibition zone (DIZ) (Staphylococcus aureus [12]): 11 mm; diameter of the inhibition zone (DIZ) (Pseudomonas aeruginosa [13]): <=10 mm; diameter of the inhibition zone (DIZ) (Enterococcus faecalis [15]): 16 mm |
| C[C@@H]1[C@H](O)[C@@H](C)/C=C/C=C/C=C/C=C/C=C/C=C/C=C/[C@H](O[C@@H]2O[C@H](C)[C@@H](O)[C@H](N)[C@@H]2O)C[C@@H]2O[C@](O)(C[C@@H](O)C[C@@H](O)[C@H](O)CC[C@@H](O)C[C@@H](O)CC(=O)O[C@H]1C)C[C@H](O)[C@H]2C(=O)O [AMPHOTERICIN B] |  |  |  |  |  |  |  |  |  | zone of inhibition at 10 µg/mL [27]: 16 mm |
| CO[C@@H]1C=C[C@@H](N(O)c2ccc(Br)cn2)CC1 (racemic) | 16 mm | Non-toxic | Non-toxic | 12 mm | > 128 µM | 4 µM (≈ 1.2 µg/mL) | 34 mm | Non-toxic | > 128 µM | diameter of the inhibition zone (DIZ) (Pseudomonas aeruginosa [2]): <=10 mm; diameter of the inhibition zone (DIZ) [3]: <=10 mm; diameter of the inhibition zone (DIZ) (Bacillus subtilis [4]): <=10 mm; diameter of the inhibition zone (DIZ) (Mycolicibacterium vaccae [5]): 11 mm; diameter of the inhibition zone (DIZ) (Escherichia coli [6]): <=10 mm; diameter of the inhibition zone (DIZ) (Escherichia coli [7]): <=10 mm; diameter of the inhibition zone (DIZ) (Staphylococcus aureus [12]): 11 mm; diameter of the inhibition zone (DIZ) (Pseudomonas aeruginosa [13]): <=10 mm; diameter of the inhibition zone (DIZ) (Enterococcus faecalis [15]): 16 mm |
| C=C(C)C(C)N(O)c1ncc(C(F)(F)F)cc1Cl (racemic) | 13 mm | Non-toxic | Non-toxic | 0 mm | > 128 µM | 128 µM (≈ 35.9 µg/mL) | 15 mm | Non-toxic | > 128 µM |  |
| C=C(CN(O)c1ccccn1)c1ccccc1 | 18 mm | Non-toxic | Non-toxic | 19 mm | 32 µM (≈ 7.24 µg/mL) | 64 µM (≈ 14.5 µg/mL) | 20 mm | Non-toxic | > 128 µM |  |
| CO[C@H]1C=CCC[C@@H]1Nc1ccc(Br)cn1 (racemic) | 0 mm | Non-toxic | Non-toxic | 0 mm | > 128 µM | > 128 µM | 0 mm | Non-toxic | > 128 µM |  |
| C=C(C)C(C)N(O)c1ncc(Cl)cc1Cl (racemic) | 14 mm | Non-toxic | Non-toxic | 0 mm | > 128 µM | 16 µM (≈ 3.95 µg/mL) | 27 mm | Non-toxic | > 128 µM |  |
| C=C(C)C(CC/C(C)=C/CO)N(O)c1cccc(CC)n1 (racemic) | 19 mm | Non-toxic | Non-toxic | 18 mm | > 128 µM | 2 µM (≈ 0.581 µg/mL) | 31 mm | Non-toxic | > 128 µM |  |
| C=C(C)C(C)N(O)c1ccc(I)cn1 (racemic) | 19 mm | Non-toxic | Non-toxic | 12 mm | > 128 µM | 2 µM (≈ 0.608 µg/mL) | 38 mm | Non-toxic | > 128 µM |  |
| C=C(C)C(C)N(O)c1ncccc1C (racemic) | 19 mm | Non-toxic | Non-toxic | 10 mm | > 128 µM | 16 µM (≈ 3.08 µg/mL) | 25 mm | Non-toxic | > 128 µM |  |
